The test system of data set [1] is Mycobacterium intracellulare. Put plainly: Antimicrobial activity against Mycobacterium intracellulare ATCC 23068 after 70 to 74 hrs by Alamar Blue method. The data set is classed as functional, organism-based.
Data set [2] deals with Cryptococcus neoformans. Put plainly: Antimicrobial activity against Cryptococcus neoformans ATCC 90113 assessed as growth inhibition after 70 to 74 hrs by CLSI method. In kind it is functional, organism-based.
Data set [3] concerns Cryptococcus neoformans. Put plainly: Antimicrobial activity against Cryptococcus neoformans ATCC 90113 assessed as detectable growth after 70 to 74 hrs by CLSI method. In kind it is functional.
Data set [4] deals with Cryptococcus neoformans. Put plainly: Antimicrobial activity against Cryptococcus neoformans ATCC 90113 assessed as complete killing after 70 to 74 hrs by CLSI method. The data set is classed as functional.
For another data set, the system named is SK-MEL. The experiment in a line: Cytotoxicity against human SK-MEL cells after 48 hrs by neutral red assay. In kind it is cell-based. A digest of the protocol:
(§1)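 Cells were exposed to peptides up to a highest tested concentration of 10 μg/mL, using a previously reported cytotoxicity protocol.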

In the next data set the test system is KB. The experiment in a line: Cytotoxicity against human KB cells after 48 hrs by neutral red assay. The data set is classed as cell-based. A digest of the protocol: as §1
A further data set has as its system BT-549. The experiment in a line: Cytotoxicity against human BT549 cells after 48 hrs by neutral red assay. Particulars: bt-549, 48 h. The data set is classed as cell-based. A digest of the protocol:
as §1

The nature of data set [5]: Cytotoxicity against human SKOV3 cells after 48 hrs by neutral red assay. The data set is classed as cell-based. Particulars: sk-ov-3, 48 h. A digest of the protocol: as §1
A further data set concerns Vero. Put plainly: Cytotoxicity against African green monkey Vero cells after 48 hrs by neutral red assay. In kind it is cell-based. To be noted: chlorocebus sabaeus. The method, boiled down: as §1
A short description of data set [6]: Cytotoxicity against pig LLC-PK cells after 48 hrs by neutral red assay. In kind it is cell-based, Sus scrofa. A digest of the protocol:
as §1

Data set [7] deals with Staphylococcus aureus. Put plainly: Antibacterial activity against Staphylococcus aureus ATCC 29213 assessed as absence of detectable growth. In kind it is functional. A digest of the protocol: (§2)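 Antibacterial susceptibility determined by the CLSI (formerly NCCLS) protocol. MIC is the lowest test concentration (μg/mL) allowing no detectable growth. MBC is the lowest test concentration killing 100% of the organism.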

The subject of data set [8] is Staphylococcus aureus. The experiment in a line: Antibacterial activity against methicillin-resistant Staphylococcus aureus ATCC 33591 assessed as absence of detectable growth. In kind it is functional. The method, boiled down:
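MIC was determined by the CLSI (formerly NCCLS) protocol. It was taken as the lowest test concentration in μg/mL allowing no detectable growth.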

The subject of data set [9] is Staphylococcus aureus. Put plainly: Antibacterial activity against Staphylococcus aureus ATCC 29213 assessed as 100% killing. The data set is classed as functional. A digest of the protocol: as §2
In data set [10] the test system is Staphylococcus aureus. Put plainly: Antibacterial activity against methicillin-resistant Staphylococcus aureus ATCC 33591 assessed as 100% killing. In kind it is functional. The method, boiled down:
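Testing followed the CLSI (formerly NCCLS) susceptibility protocol. MBC was taken as the lowest test concentration in μg/mL that kills 100% of the organism.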

From ChEMBL document CHEMBL3351734 (Bioorg Med Chem Lett, 2014) come the findings set out here.

≈ marks a conversion by molar mass, not a printed value. Calls of active or inactive are those of the source. No cut-off for these calls is given here. Residues, ends and D or L forms follow the SMILES beside them. *: point of attachment. Boc = CC(C)(C)OC(=O)*; NHBn = c1ccc(CN*)cc1

As to `CC(C)(C)OC(=O)N[C@@H](Cc1cnc(C2CCCCC2)[nH]1)C(=O)N[C@@H](Cc1c[nH]c2ccccc12)C(=O)N[C@@H](Cc1cnc(C2CCCCC2)[nH]1)C(=O)NCc1ccccc1`, the inhibition result in data set [1] was “inactive”. In addition, in the data set with Cryptococcus neoformans [2], the IC50 result was “Not Active”. Moreover, in the data set on Cryptococcus neoformans [3], the MIC – broadly, the least concentration at which growth counts as inhibited – is “inactive”. In addition, in the data set on Cryptococcus neoformans [4], the MFC entry is “inactive”. Further, the Activity (in the data set on SK-MEL; in the data set with KB; with BT-549; in [5]; in the data set with Vero; in data set [6]) was over 10 µg/mL in each case.

For `CC(C)(C)OC(=O)N[C@@H](Cc1cnc(C(C)(C)C)[nH]1)C(=O)N[C@@H](Cc1c[nH]c2ccccc12)C(=O)N[C@@H](Cc1cnc(C(C)(C)C)[nH]1)C(=O)NCc1ccccc1`, the inhibition entry in data set [1] was “inactive”. Further, the IC50 entry with Cryptococcus neoformans [2] was “Not Active”. Further, the MIC result in the data set with Cryptococcus neoformans [3] was “inactive”. In addition, in the data set with Cryptococcus neoformans [4], the MFC result is “inactive”. In addition, the Activity (in the data set on SK-MEL; in the data set with KB; in the data set with BT-549; in data set [5]; with Vero; in data set [6]) was over 10 µg/mL throughout.

With `CC(C)(C)c1ncc(C[C@H](NC(=O)[C@H](Cc2c[nH]c3ccccc23)NC(=O)[C@@H](N)Cc2cnc(C(C)(C)C)[nH]2)C(=O)NCc2ccccc2)[nH]1`, in [1], the inhibition entry was “inactive”. The MFC in the data set with Cryptococcus neoformans [4] was 20 µg/mL (≈ 29.4 µM). Moreover, the Activity (in the data set with SK-MEL; in the data set with KB; with BT-549; in data set [5]; in the data set on Vero; in [6]) was over 10 µg/mL throughout.

Regarding `CC(C)(C)OC(=O)N[C@@H](Cc1cnc(C2CCCC2)[nH]1)C(=O)N[C@@H](Cc1c[nH]c2ccccc12)C(=O)N[C@@H](Cc1cnc(C2CCCC2)[nH]1)C(=O)NCc1ccccc1`, in data set [1], the inhibition result was “inactive”. In the data set on Cryptococcus neoformans [3], the MIC entry was “inactive”. The MFC entry with Cryptococcus neoformans [4] is “inactive”. For the same compound, the Activity (in the data set with SK-MEL; with KB; with BT-549; in data set [5]; in the data set on Vero; in [6]) was over 10 µg/mL in each case.

On to `N[C@@H](Cc1cnc(C2CCCC2)[nH]1)C(=O)N[C@@H](Cc1c[nH]c2ccccc12)C(=O)N[C@@H](Cc1cnc(C2CCCC2)[nH]1)C(=O)NCc1ccccc1`, for which the inhibition entry in [1] was “inactive”. Moreover, the IC50 entry in the data set on Cryptococcus neoformans [2] was “Not Active”. Moreover, the MIC result in the data set with Cryptococcus neoformans [3] was “inactive”. Moreover, the MFC result with Cryptococcus neoformans [4] was “inactive”. Also, the Activity (in the data set with SK-MEL; in the data set on KB; in the data set with BT-549; in data set [5]; in the data set with Vero; in [6]) was over 10 µg/mL in each case.

As to `CC(C)c1ncc(C[C@H](NC(=O)[C@H](Cc2c[nH]c3ccccc23)NC(=O)[C@@H](N)Cc2cnc(C(C)C)[nH]2)C(=O)NCc2ccccc2)[nH]1`, the inhibition result in data set [1] was “inactive”. In the data set with Cryptococcus neoformans [3], the MIC came to 20 µg/mL (≈ 30.7 µM). The Activity (with SK-MEL; with KB; with BT-549; in data set [5]; with Vero; in [6]) was over 10 µg/mL each time.

On to `CC(C)(C)OC(=O)N[C@@H](Cc1cnc[nH]1)C(=O)N[C@@H](Cc1c[nH]c2ccccc12)C(=O)N[C@@H](Cc1cnc[nH]1)C(=O)NCc1ccccc1` (Boc-His-Trp-His-NHBn), for which the inhibition entry in data set [1] is “inactive”. For the same compound, the MFC in the data set on Cryptococcus neoformans [4] was 1.25 µg/mL (≈ 1.87 µM). Further, the Activity (with SK-MEL; with KB; in the data set on BT-549; in [5]; in the data set with Vero; in data set [6]) was over 10 µg/mL in each case.

Consider `N[C@@H](Cc1cnc(C23CC4CC(CC(C4)C2)C3)[nH]1)C(=O)N[C@@H](Cc1c[nH]c2ccccc12)C(=O)N[C@@H](Cc1cnc(C23CC4CC(CC(C4)C2)C3)[nH]1)C(=O)NCc1ccccc1`, for which the inhibition result in [1] was “inactive”. For the same compound, the MIC in the data set with Cryptococcus neoformans [3] amounted to 0.63 µg/mL (≈ 0.754 µM); in the data set on Staphylococcus aureus [7], 5 µg/mL (≈ 5.98 µM); with Staphylococcus aureus [8], 10 µg/mL (≈ 12 µM). In addition, the Activity (in the data set on SK-MEL; with KB; in the data set on BT-549; in data set [5]; in the data set on Vero; in data set [6]) was over 10 µg/mL each time.

Consider `O=C(O)c1cn(C2CC2)c2cc(N3CCNCC3)c(F)cc2c1=O` [CIPROFLOXACIN], for which, in data set [1], the inhibition result is “inactive”.

As to `N[C@@H](Cc1cnc[nH]1)C(=O)N[C@@H](Cc1c[nH]c2ccccc12)C(=O)N[C@@H](Cc1cnc[nH]1)C(=O)NCc1ccccc1` (H-His-Trp-His-NHBn), in data set [1], the inhibition entry is “inactive”. Also, the MFC in the data set on Cryptococcus neoformans [4] turned out to be 10 µg/mL (≈ 17.6 µM). Moreover, the Activity (in the data set on SK-MEL; with KB; in the data set on BT-549; in data set [5]; in the data set on Vero; in data set [6]) was over 10 µg/mL throughout.

Take `CC(C)(C)OC(=O)N[C@@H](Cc1cnc(C23CC4CC(CC(C4)C2)C3)[nH]1)C(=O)N[C@@H](Cc1c[nH]c2ccccc12)C(=O)N[C@@H](Cc1cnc(C23CC4CC(CC(C4)C2)C3)[nH]1)C(=O)NCc1ccccc1`: the inhibition result in data set [1] is “inactive”. Further, the Activity (in the data set with SK-MEL; in the data set on KB; with BT-549; in [5]; with Vero; in data set [6]) was over 10 µg/mL each time. Further, in the data set on Staphylococcus aureus [7], the MIC was 20 µg/mL (≈ 21.4 µM). In addition, the MBC with Staphylococcus aureus [9] and in the data set with Staphylococcus aureus [10] was 20 µg/mL (≈ 21.4 µM) each time.

For `CC(C)c1ncc(C[C@H](NC(=O)OC(C)(C)C)C(=O)N[C@@H](Cc2c[nH]c3ccccc23)C(=O)N[C@@H](Cc2cnc(C(C)C)[nH]2)C(=O)NCc2ccccc2)[nH]1`, in [1], the inhibition entry is “inactive”. Moreover, the IC50 entry in the data set with Cryptococcus neoformans [2] is “Not Active”. In addition, the MIC entry in the data set with Cryptococcus neoformans [3] was “inactive”. The MFC result in the data set with Cryptococcus neoformans [4] is “inactive”. The Activity (with SK-MEL; with KB; in the data set on BT-549; in [5]; in the data set with Vero; in data set [6]) was over 10 µg/mL throughout.

As to `N[C@@H](Cc1cnc(C2CCCCC2)[nH]1)C(=O)N[C@@H](Cc1c[nH]c2ccccc12)C(=O)N[C@@H](Cc1cnc(C2CCCCC2)[nH]1)C(=O)NCc1ccccc1`, the inhibition entry in [1] is “inactive”. Moreover, the MIC in the data set with Cryptococcus neoformans [3] was found to be 1.25 µg/mL (≈ 1.71 µM). Further, the Activity (with SK-MEL; in the data set with KB; with BT-549; in [5]; in the data set on Vero; in data set [6]) was over 10 µg/mL each time.

`C[C@@H]1[C@H](O)[C@@H](C)/C=C/C=C/C=C/C=C/C=C/C=C/C=C/[C@H](O[C@@H]2O[C@H](C)[C@@H](O)[C@H](N)[C@@H]2O)C[C@@H]2O[C@](O)(C[C@@H](O)C[C@@H](O)[C@H](O)CC[C@@H](O)C[C@@H](O)CC(=O)O[C@H]1C)C[C@H](O)[C@H]2C(=O)O` [AMPHOTERICIN B]: in data set [1], the inhibition result was “inactive”. Besides, the MFC in the data set on Cryptococcus neoformans [4] is 1.25 µg/mL (≈ 1.35 µM). Also, the Activity (in the data set on SK-MEL; with KB; with BT-549; in data set [5]; in the data set on Vero; in data set [6]) was over 10 µg/mL throughout.
